≈ marks a conversion by molar mass, not a printed value.
How the values were obtained:
BALB/c 3T3 cells = experiment: MTT cytotoxicity assay, 3T3 fibroblasts; assay type: cell-based, murine; conditions: for IC50: Mus musculus, BALB/c3T3, 240 h, read-out: IC50 3T3
mES-D3 cells = experiment: MTT cytotoxicity assay, embryonic stem cells; assay type: cell-based, murine; conditions: Mus musculus, Embryonic stem cell, 240 h, read-out: IC50 ES
[1] = cited from earlier work
[2] = system: mES-D3 cells and BALB/c-3T3 cells; experiment: Classification of embryotoxicity by the ECVAM prediction model; parameters: species or system murine; conditions: prediction model from mean IC50 3T3, IC50 ES and ID50
Procedure, shortened: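 Class (non-, weak or strong embryotoxic) comes from the ECVAM linear discriminant prediction model using mean IC50 3T3, IC50 ES and ID50. ID50 setup: 1,000 mES cells per 20 µl hanging drop without LIF for 3 days, then suspension for 2 days, then 100 EBs/well on 0.1% gelatin for 5 days. Compound is present from day 0. On day 10, α/β-MHC expression is measured by RT-PCR against GAPDH, giving the 50%-suppression concentration (mean of three repeats).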

mice = conditions: cited from earlier work
[3] = system: mouse preimplantation embryos; conditions: in vivo; cited from earlier work
[4] = toxicological studies; cited from earlier work

Compound	IC50 (BALB/c 3T3 cells)	IC50 (mES-D3 cells)	Known in vivo embryotoxic potential [1]	Classification of the embryotoxicity [2]	Classification of the embryotoxicity according to the PM (in words) [2]	Oral lethal dose (mice)	Influence on development of preimplantation embryos [3]	IC50 3T3 (BALB/c 3T3 cells; BALB/c 3T3 cells, 10 days of culture, MTT, mean ± standard error of the mean of three experiments)	Toxicity in vivo [4]
O=c1[nH]cc(F)c(=O)[nH]1 [5-fluorouracil, reference compound]	0.244 ± 0.051 µg/mL (≈ 1.88 µM)	0.08 ± 0.016 µg/mL (≈ 0.615 µM)	strong embryotoxicity	Strong	strong embryotoxicity	–	–	–	–
CC(C)c1cc2c(c(O)c1O)[C@@]1(C(=O)O)CCCC(C)(C)[C@@H]1CC2 [Carnosic acid]	26.3 ± 3.86 µg/mL (≈ 79.1 µM)	5.77 ± 1.3 µg/mL (≈ 17.4 µM)	–	Weak	weak embryotoxicity	7,100 mg/kg of body weight	–	–	–
CCCCCCCCOC(=O)c1ccccc1C(=O)OCCCCCCCC [Dioctyl phthalate, dioctyl phthalate]	213 ± 28.2 µg/mL (≈ 547 µM)	124 ± 24.9 µg/mL (≈ 316 µM)	–	Weak	weak embryotoxicity	–	–	–	–
C=CCc1ccc(O)c(OC)c1 [Eugenol, eugenol]	9.44 ± 2.85 µg/mL (≈ 57.5 µM)	1.93 ± 0.329 µg/mL (≈ 11.7 µM)	–	Strong	strong embryotoxicity	–	may induce a significantly increased rate of cell death and affect the development of embryo	–	–
CC1(C)S[C@@H]2[C@H](NC(=O)Cc3ccccc3)C(=O)N2[C@H]1C(=O)O [Penicillin G, penicillin G, reference compound]	1160 ± 69.1 µg/mL (≈ 3470 µM)	1570 ± 152 µg/mL (≈ 4690 µM)	–	None	non-embryotoxicity	–	–	–	–
procyanidin	–	–	–	None	non-embryotoxicity	–	–	12.100 ± 1.828 µg/mL	nontoxic and does not cause any detrimental effects in vivo
